In ChEMBL document CHEMBL1132569:

Legend:
[1] = target: T1, Muscarinic acetylcholine receptor M4 (Homo sapiens) (UniProt P08173); assay: Binding affinity at the NMS liganded human muscarinic acetylcholine receptor M4 was estimated as log affinity (log1/M)
T1 sequence (whole entry): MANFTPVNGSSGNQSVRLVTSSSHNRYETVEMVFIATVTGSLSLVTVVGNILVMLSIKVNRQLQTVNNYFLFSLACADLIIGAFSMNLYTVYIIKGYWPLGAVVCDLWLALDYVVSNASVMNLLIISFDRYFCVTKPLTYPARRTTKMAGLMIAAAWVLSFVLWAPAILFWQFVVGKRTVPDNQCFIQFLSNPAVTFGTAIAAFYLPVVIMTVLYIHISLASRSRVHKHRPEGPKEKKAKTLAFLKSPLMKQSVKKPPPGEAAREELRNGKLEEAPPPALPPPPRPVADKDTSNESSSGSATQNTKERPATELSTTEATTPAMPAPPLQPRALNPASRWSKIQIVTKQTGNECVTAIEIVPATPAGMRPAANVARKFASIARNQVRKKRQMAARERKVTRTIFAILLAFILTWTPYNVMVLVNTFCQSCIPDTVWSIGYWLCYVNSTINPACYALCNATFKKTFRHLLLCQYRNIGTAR
Method in brief: (§1)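 Equilibrium runs were ≥2 h with 2 × 10⁻⁴ M GTP and 0.1–0.7 nM ³H-NMS. Nonspecific binding was defined with 10⁻⁶ M QNB, and bound ligand was filtered and counted. Log affinities came from semiquantitative plus off-rate, quantitative equilibrium, or nonequilibrium assays, fitted by nonlinear least squares to the allosteric ternary complex model.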

[2] = target: T1, Muscarinic acetylcholine receptor M4 (Homo sapiens); assay: Binding affinity at the unliganded human muscarinic acetylcholine receptor M4 was estimated as log affinity (log1/M); method in brief: as §1
[3] = target: T1, Muscarinic acetylcholine receptor M4 (Homo sapiens); assay: Cooperativity with NMS at human muscarinic acetylcholine receptor M4
Method in brief: (§2)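 Equilibrium ³H-NMS binding in CHO membranes expressing human m1–m5 receptors was measured with and without ACh, alone and with three agent concentrations. Data were converted to affinity ratios, meaning apparent primary-ligand affinity with agent divided by affinity without it.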

[4] = target: T1, Muscarinic acetylcholine receptor M4 (Homo sapiens); assay: Cooperativity with acetylcholine at human muscarinic acetylcholine receptor M4; method in brief: as §2
[5] = target: Muscarinic acetylcholine receptor M3 (Homo sapiens) (UniProt P20309); assay: Cooperativity with NMS at human muscarinic acetylcholine receptor M3; method in brief: as §2
Chain of Muscarinic acetylcholine receptor M3 (Homo sapiens) (P20309 whole entry, looked up): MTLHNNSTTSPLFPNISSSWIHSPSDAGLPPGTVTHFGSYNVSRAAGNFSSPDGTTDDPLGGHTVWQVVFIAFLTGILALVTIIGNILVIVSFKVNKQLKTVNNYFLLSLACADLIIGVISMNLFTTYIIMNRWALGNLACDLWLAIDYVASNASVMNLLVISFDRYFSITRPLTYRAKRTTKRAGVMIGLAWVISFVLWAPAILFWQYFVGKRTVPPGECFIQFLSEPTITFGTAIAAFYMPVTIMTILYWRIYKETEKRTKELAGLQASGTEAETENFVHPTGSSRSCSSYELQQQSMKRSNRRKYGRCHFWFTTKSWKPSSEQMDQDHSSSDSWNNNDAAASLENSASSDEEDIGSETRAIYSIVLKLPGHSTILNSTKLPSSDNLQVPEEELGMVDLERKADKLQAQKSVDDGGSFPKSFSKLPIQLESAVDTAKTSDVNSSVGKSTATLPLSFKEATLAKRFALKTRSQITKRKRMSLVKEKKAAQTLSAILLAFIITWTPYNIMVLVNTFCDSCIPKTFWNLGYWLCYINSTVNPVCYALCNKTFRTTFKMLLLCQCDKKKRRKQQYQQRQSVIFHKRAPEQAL

[6] = target: Muscarinic acetylcholine receptor M3 (Homo sapiens) (UniProt P20309); assay: Cooperativity with acetylcholine at human muscarinic acetylcholine receptor M3; method in brief: as §2
[7] = target: Muscarinic acetylcholine receptor M3 (Homo sapiens) (UniProt P20309); assay: Binding affinity at the NMS liganded human muscarinic acetylcholine receptor M3 was estimated as log affinity (log1/M); method in brief: as §1
[8] = target: Muscarinic acetylcholine receptor M3 (Homo sapiens) (UniProt P20309); assay: Binding affinity at the unliganded human muscarinic acetylcholine receptor M3 was estimated as log affinity (log1/M); method in brief: as §1
[9] = target: T2, Muscarinic acetylcholine receptor M5 (Homo sapiens) (UniProt P08912); assay: Binding affinity at the NMS liganded human muscarinic acetylcholine receptor M5 was estimated as log affinity (log1/M); method in brief: as §1
T2 sequence (whole entry): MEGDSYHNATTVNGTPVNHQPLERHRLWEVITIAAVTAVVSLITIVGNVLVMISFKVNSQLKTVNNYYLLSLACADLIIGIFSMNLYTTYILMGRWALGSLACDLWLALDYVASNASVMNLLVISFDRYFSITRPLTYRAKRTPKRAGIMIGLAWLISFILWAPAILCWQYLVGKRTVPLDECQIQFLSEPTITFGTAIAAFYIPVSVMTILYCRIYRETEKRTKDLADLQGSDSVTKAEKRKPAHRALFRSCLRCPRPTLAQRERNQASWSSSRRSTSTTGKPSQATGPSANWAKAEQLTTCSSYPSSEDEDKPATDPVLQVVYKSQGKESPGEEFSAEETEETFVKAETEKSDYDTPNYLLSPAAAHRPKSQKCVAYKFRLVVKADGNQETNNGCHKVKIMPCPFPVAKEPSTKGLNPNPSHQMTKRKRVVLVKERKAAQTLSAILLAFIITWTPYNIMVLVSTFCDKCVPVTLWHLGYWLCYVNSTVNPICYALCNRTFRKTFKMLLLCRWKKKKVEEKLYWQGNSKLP

[10] = target: T2, Muscarinic acetylcholine receptor M5 (Homo sapiens); assay: Binding affinity at the unliganded Muscarinic acetylcholine receptor M5 was estimated as log affinity (log1/M); method in brief: as §1
[11] = target: T2, Muscarinic acetylcholine receptor M5 (Homo sapiens); assay: Cooperativity with NMS at Muscarinic acetylcholine receptor M5; method in brief: as §2
[12] = target: T2, Muscarinic acetylcholine receptor M5 (Homo sapiens); assay: Cooperativity with acetylcholine at Muscarinic acetylcholine receptor M5; method in brief: as §2
[13] = target: T3, Muscarinic acetylcholine receptor M2 (Homo sapiens) (UniProt P08172); assay: Binding affinity at the NMS liganded human muscarinic acetylcholine receptor M2 was estimated as log affinity (log1/M); method in brief: as §1
T3 sequence (whole entry): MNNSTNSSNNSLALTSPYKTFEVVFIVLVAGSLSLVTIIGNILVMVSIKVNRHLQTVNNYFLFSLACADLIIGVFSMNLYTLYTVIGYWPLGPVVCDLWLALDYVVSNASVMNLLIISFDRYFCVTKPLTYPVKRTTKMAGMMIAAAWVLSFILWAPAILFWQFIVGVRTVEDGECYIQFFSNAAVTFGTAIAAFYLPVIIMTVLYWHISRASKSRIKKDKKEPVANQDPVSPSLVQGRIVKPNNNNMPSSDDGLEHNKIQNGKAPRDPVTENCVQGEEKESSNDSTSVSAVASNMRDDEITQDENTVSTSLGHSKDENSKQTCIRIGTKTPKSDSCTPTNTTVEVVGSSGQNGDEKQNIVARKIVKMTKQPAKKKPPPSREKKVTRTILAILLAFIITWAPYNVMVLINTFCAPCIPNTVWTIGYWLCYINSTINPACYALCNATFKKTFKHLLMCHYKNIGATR

[14] = target: T3, Muscarinic acetylcholine receptor M2 (Homo sapiens); assay: Binding affinity at the unliganded human muscarinic acetylcholine receptor M2 was estimated as log affinity (log1/M); method in brief: as §1
[15] = target: T3, Muscarinic acetylcholine receptor M2 (Homo sapiens); assay: Cooperativity with NMS at human muscarinic acetylcholine receptor M2; method in brief: as §2
[16] = target: T3, Muscarinic acetylcholine receptor M2 (Homo sapiens); assay: Cooperativity with acetylcholine at human muscarinic acetylcholine receptor M2; method in brief: as §2
[17] = target: T4, Muscarinic acetylcholine receptor M1 (Homo sapiens) (UniProt P11229); assay: Binding affinity at the NMS liganded human muscarinic acetylcholine receptor M1 was estimated as log affinity (log1/M); method in brief: as §1
T4 sequence (whole entry): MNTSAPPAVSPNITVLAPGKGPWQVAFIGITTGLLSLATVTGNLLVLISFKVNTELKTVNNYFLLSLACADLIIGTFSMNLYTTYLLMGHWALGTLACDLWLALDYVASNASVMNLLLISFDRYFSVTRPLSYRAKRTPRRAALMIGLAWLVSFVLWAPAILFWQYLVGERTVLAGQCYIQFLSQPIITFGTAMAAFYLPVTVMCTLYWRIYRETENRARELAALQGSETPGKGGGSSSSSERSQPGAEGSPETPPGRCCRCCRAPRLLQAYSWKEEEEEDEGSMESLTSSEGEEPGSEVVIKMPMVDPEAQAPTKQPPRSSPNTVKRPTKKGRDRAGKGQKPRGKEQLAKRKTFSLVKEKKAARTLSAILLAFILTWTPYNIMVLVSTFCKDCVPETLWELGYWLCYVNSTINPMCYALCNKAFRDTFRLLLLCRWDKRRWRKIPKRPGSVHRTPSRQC

[18] = target: T4, Muscarinic acetylcholine receptor M1 (Homo sapiens); assay: Binding affinity at the unliganded human muscarinic acetylcholine receptor M1 was estimated as log affinity (log1/M); method in brief: as §1
[19] = target: T4, Muscarinic acetylcholine receptor M1 (Homo sapiens); assay: Cooperativity with NMS at human muscarinic acetylcholine receptor M1; method in brief: as §2
[20] = target: T4, Muscarinic acetylcholine receptor M1 (Homo sapiens); assay: Cooperativity with acetylcholine at human muscarinic acetylcholine receptor M1; method in brief: as §2

| Compound | Affinity [1] | Affinity [2] | Cooperativity [3] | Cooperativity [4] | Cooperativity [5] | Cooperativity [6] | Affinity [7] | Affinity [8] | Affinity [9] | Affinity [10] | Cooperativity [11] | Cooperativity [12] | Affinity [13] | Affinity [14] | Cooperativity [15] | Cooperativity [16] | Affinity [17] | Affinity [18] | Cooperativity [19] | Cooperativity [20] |
| --- | --- | --- | --- | --- | --- | --- | --- | --- | --- | --- | --- | --- | --- | --- | --- | --- | --- | --- | --- | --- |
| COc1cc2c(cc1OC)[C@@]13CC[N+]4(CCl)CC5=CCO[C@H]6CC(=O)N2[C@H]1[C@H]6[C@H]5C[C@@H]34 (some centres undefined) | 4.3 | 4.3 | 1.19 | 1.19 | 0.2 | > 0.2 | 3.3 | 3.7 | 3.3 | 3.7 | 0.2 | < 0.2 | 4.4 | 4.2 | 2 | < 0.2 | 4.1 | 4.4 | 0.2 | 0.2 |
| CCC[N+]12CC[C@@]34c5ccccc5N5C(=O)C[C@@H]6OCC=C(C1)[C@H](C[C@@H]32)[C@@H]6[C@H]54 (some centres undefined) | 4.9 | 5.2 | 0.8 | < 0.2 | 0.8 | < 0.2 | 4.5 | 5 | – | – | – | – | 5.5 | 5.2 | 2 | < 0.2 | 4.8 | 5.2 | 0.8 | < 0.2 |
| C=CC[N+]12CC[C@@]34c5cc(OC)c(OC)cc5N5C(=O)C[C@@H]6OCC=C(C1)[C@H](C[C@@H]32)[C@@H]6[C@H]54 (some centres undefined) | 4.6 | 4.5 | 1.19 | 0.8 | 0.8 | 2 | 3.5 | 3.8 | – | 3.8 | 1.19 | 0.8 | 4.7 | 4.5 | 2 | 0.8 | 4.2 | 4.4 | 0.8 | 0.8 |
| O=C1C[C@@H]2OCC=C3C[N+]4(Cc5ccccc5)CC[C@]56c7ccccc7N1[C@H]5[C@H]2[C@H]3C[C@@H]64 (some centres undefined) | 5.6 | < 5.3 | 2 | 0.8 | 2 | 0.8 | 5.3 | < 5.2 | – | – | – | – | 6.3 | 5.3 | > 2 | < 0.2 | 5.2 | < 5 | 2 | < 0.2 |
| COc1cc2c(cc1OC)[C@@]13CC[N+]4(Cc5ccccc5)CC5=CCO[C@H]6CC(=O)N2[C@H]1[C@H]6[C@H]5C[C@@H]34 (some centres undefined) | 4.5 | 4.5 | 1.19 | 0.8 | 0.8 | 2 | 3.8 | > 4 | 3.7 | 3.7 | 1.19 | 0.8 | 4.8 | 4.6 | > 2 | 0.8 | 4.4 | < 4.6 | 0.8 | 0.8 |
| COc1cc2c(cc1OC)[C@@]13CC[N+]4([O-])CC5=CCO[C@H]6CC(=O)N2[C@H]1[C@H]6[C@H]5C[C@@H]34 (some centres undefined) | 3.7 | 3.7 | 1.19 | 2 | 1.19 | > 2 | 2.8 | 2.8 | 2.7 | 2.5 | 2 | 0.8 | 3.3 | 2.7 | > 2 | 0.8 | 3.6 | 3.4 | 2 | 1.19 |
| O=C1C[C@@H]2OCC=C3C[N+]4(Cc5cccc([N+](=O)[O-])c5)CC[C@]56c7ccccc7N1[C@H]5[C@H]2[C@H]3C[C@@H]64 (some centres undefined) | 5.6 | < 5.2 | > 2 | 0.8 | 2 | 0.8 | 4.8 | < 4.7 | – | – | – | – | 6 | < 5.4 | > 2 | 0.8 | 5.1 | < 4.9 | 2 | 0.8 |
| C=CC[N+]12CC[C@@]34c5ccccc5N5C(=O)C[C@@H]6OCC=C(C1)[C@H](C[C@@H]32)[C@@H]6[C@H]54 (some centres undefined) | 5 | 5 | 1.19 | 0.8 | 1.19 | < 0.2 | 4.6 | 4.6 | – | – | – | – | 5.9 | 5.3 | > 2 | < 0.2 | 4.7 | 4.7 | 1.19 | < 0.2 |
| N[N+]12CC[C@@]34c5ccccc5N5C(=O)C[C@@H]6OCC=C(C1)[C@H](C[C@@H]32)[C@@H]6[C@H]54 (some centres undefined) | 4.9 | < 4.4 | > 2 | 0.8 | 2 | 0.8 | 4.5 | < 4.4 | – | – | – | – | 5.4 | < 4.8 | > 2 | 0.8 | 4.7 | 4.3 | 2 | 0.8 |
